Legend:
ANO 2 = type: cell-based, rat; conditions: for Effect on ANO 2 current density (channel activation): bath application of 20 µM TFP or 50 µM J-8 for 10–70 min
Procedure, shortened: (§1)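 HEK 293 cells transiently transfected with rat ANO with C-terminal YFP tag; cells of similar YFP intensity recorded whole-cell. Bath (mM): 150 CsCl, 10 HEPES, 10 EGTA, pH 7.4. Pipette: 150 mM Cl−, 10 mM HEDTA, 10 mM HEPES, pH 7.0, free Ca2+ 0.7–62 µM. Ramps −80 to +80 mV (1 s), every 15 s from 2 min after breakthrough; current density in pA/pF.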

ANO 1 = type: cell-based, rat; conditions: for Effect on ANO 1 current density (channel activation): bath application of 20 µM TFP or 50 µM J-8 for 10–70 min
Procedure, shortened: as §1

CaM = CaM (Bos taurus, UniProt P62157); assay: Badan fluorescence peptide-binding assay with CaM; conditions: 3 µM peptide, 1.5 µM CaM, free Ca2+ 0.007 to 10 µM
[1] = target: Badan-labeled ANO 1 RCBM peptide, mutant m15,20 (rat); assay: other fluorescence titration
[2] = target: Badan-labeled ANO 2 RCBM peptide, mutant m2,6 (rat); assay: other fluorescence titration
[3] = target: Badan-labeled ANO 1 RCBM peptide, mutant m2,6 (rat); assay: other fluorescence titration
[4] = target: Badan-labeled ANO 2 RCBM peptide, mutant m15,20 (rat); assay: other fluorescence titration

In the case of `NCCCCCCCCNS(=O)(=O)c1cccc2c(I)cccc12` [J-8], the “Effect on ANO 2 current density (channel activation)” value (ANO 2) is reported as “did not significantly reduce” and the “Effect on ANO 1 current density (channel activation)” value (ANO 1) is reported as “did not significantly reduce”.

`CN1CCN(CCCN2c3ccccc3Sc3ccc(C(F)(F)F)cc32)CC1` [TFP, trifluoperazine] was tested, and the “Effect on ANO 2 current density (channel activation)” value (ANO 2) was “did not significantly reduce” and the “Effect on ANO 1 current density (channel activation)” value (ANO 1) was “did not significantly reduce”.

With `CN[C@@H]1C[C@H]2O[C@@](C)([C@@H]1OC)n1c3ccccc3c3c4c(c5c6ccccc6n2c5c31)C(=O)NC4` [staurosporine] the “Effect on ANO 2 channel activation or inactivation” value (ANO 2; 0.2–2 µM, 5–50 min, applied to the bath solution, 18 cells, unpublished data) was “did not detect any effect” and the “Effect on ANO 1 channel activation or inactivation” value (ANO 1; 0.2–2 µM, 5–50 min, applied to the bath solution, 6 cells, unpublished data) was “did not detect any effect”.

With RKLEYEEEASYGVFYKEQPIDEVRK [ANO ctrl] the “CaM binding of Badan-labeled peptide (Ca2+-dependent change of emission spectra)” value (CaM) was “completely abolished CaM binding”.

Work on “wild-type calmodulin (wt CaM), purchased (from UniProt P0DP23 1-149) (natural protein)” yielded an EC50 of free Ca^2+ for CaM binding [1] of 15.2 µM, an EC50 of free Ca^2+ for CaM binding [2] of 6 µM and an EC50 of free Ca^2+ for CaM binding [3] of 12 µM. The EC50 of free Ca^2+ for CaM binding [4] was 0.6 µM.

— PMC3787769 (The Journal of General Physiology, 2013)
